Measured values taken from ChEMBL document CHEMBL2150970, “Synthesis, anticancer activities and molecular modeling studies of novel indole retinoid derivatives” (Eur J Med Chem, 2012).
Active and inactive are the calls of the source. The calls are words filed in the database; no cut-off is given here.

How the values were obtained:
Huh-7 = experiment: Cytotoxicity against human HuH7 cells after 3 days by SRB assay; format: functional, cell-based
In short: (§1)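 Human cancer cells grown in DMEM with 10% FCS and penicillin/streptomycin (CAMA-1 medium also had 1% sodium pyruvate), at 37 °C, 5% CO2. Seeded at 10⁴ cells/well, dosed 24 h later, and exposed 3 days. Fixed with ice-cold 10% TCA for 60 min, stained 10 min with 0.4% SRB at room temperature, washed with 1% acetic acid, dye dissolved in 10 mM Tris base, A515 read. Triplicate runs with matched DMSO controls; IC50 determined.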

CAMA-1 = experiment: Cytotoxicity against human CAMA1 cells after 3 days by SRB assay; format: functional, cell-based; conditions: CAMA-1, 72 h; in short: as §1
T47D [1] = experiment: Cytotoxicity against human T47D cells after 3 days by SRB assay; format: functional, cell-based; in short: as §1
HCT-116 = experiment: Cytotoxicity against human HCT116 cells after 3 days by SRB assay; format: functional, cell-based; in short: as §1
MCF7 [2] = experiment: Cytotoxicity against human MCF7 cells after 3 days by SRB assay; format: functional, cell-based; conditions: MCF7, 72 h
In short: (§2)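 Cells at 10⁴/well were treated 24 h after seeding and exposed for three days. They were then fixed in ice-cold 10% TCA for 60 min at 4 °C, stained with 0.4% SRB for 10 min at room temperature, washed with 1% acetic acid and solubilised in 10 mM Tris base. Absorbance was read at 515 nm. IC₅₀ was determined in triplicate with DMSO vehicle controls.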

BT-474 = experiment: Cytotoxicity against human BT474 cells after 3 days by SRB assay; format: functional, cell-based; conditions: BT-474, 72 h; in short: as §2
MDA-MB-453 [3] = experiment: Cytotoxicity against human MDA-MB-453 cells after 3 days by SRB assay; format: functional, cell-based; conditions: MDA-MB-453, 72 h; in short: as §2
BT-20 = experiment: Cytotoxicity against human BT20 cells after 3 days by SRB assay; format: functional, cell-based; conditions: BT-20, 72 h; in short: as §2
SK-BR-3 = experiment: Cytotoxicity against human SKBR3 cells after 3 days by SRB assay; format: functional, cell-based; conditions: SK-BR-3, 72 h; in short: as §2
MDA-MB-361 [4] = experiment: Cytotoxicity against human MDA-MB-361 cells after 3 days by SRB assay; format: functional, cell-based; conditions: MDA-MB-361, 72 h; in short: as §2
MDA-MB-157 [5] = experiment: Cytotoxicity against human MDA-MB-157 cells after 3 days by SRB assay; format: functional, cell-based; conditions: MDA-MB-157, 72 h; in short: as §2
MDA-MB-231 [6] = experiment: Cytotoxicity against human MDA-MB-231 cells after 3 days by SRB assay; format: functional, cell-based; conditions: MDA-MB-231, 72 h; in short: as §2
ZR-75-1 = experiment: Cytotoxicity against human ZR-75-1 cells after 3 days by SRB assay; format: functional, cell-based; conditions: ZR-75-1, 72 h; in short: as §2
MCF-12A [7] = experiment: Cytotoxicity against human MCF12A cells after 3 days by SRB assay; format: cell-based; conditions: 72 h; in short: as §2
MCF-12A [8] = experiment: Ratio of IC50 for human MCF12A cells to IC50 for human CAMA1 cells
In short: (§3)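 Each IC50 came from the SRB assay after 3 days' exposure: 10⁴ cells/well, TCA fixation, 0.4% SRB, Tris solubilization, A515, triplicates, DMSO control. Ratio is immortalized normal breast MCF-12A IC50 over the breast cancer line's IC50. Media carried 10% FCS plus antibiotics: DMEM for most lines, DMEM with sodium pyruvate for CAMA-1/MDA-MB-157, glucose-rich RPMI for ZR-75-1, McCoy for SK-BR-3.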

T47D [9] = experiment: Ratio of IC50 for human MCF12A cells to IC50 for human T47D cells; in short: as §3
MCF7 [10] = experiment: Ratio of IC50 for human MCF12A cells to IC50 for human MCF7 cells; in short: as §3
MDA-MB-453 [11] = experiment: Ratio of IC50 for human MCF12A cells to IC50 for human MDA-MB-453 cells; in short: as §3
MCF-12A [12] = experiment: Ratio of IC50 for human MCF12A cells to IC50 for human BT20 cells; in short: as §3
MDA-MB-361 [13] = experiment: Ratio of IC50 for human MCF12A cells to IC50 for human MDA-MB-361 cells; in short: as §3
MDA-MB-157 [14] = experiment: Ratio of IC50 for human MCF12A cells to IC50 for human MDA-MB-157 cells; in short: as §3
T47D [15] = experiment: Induction of apoptosis in ER-positive human T47D cells assessed as apoptotic cells at IC50 concentration after 3 days by Hoechst staining based fluorescent microscopy; format: functional, cell-based
MDA-MB-231 [16] = experiment: Induction of apoptosis in ER-negative human MDA-MB-231 cells assessed as apoptotic cells at 1.83 uM after 3 days by Hoechst staining based fluorescent microscopy; format: functional, cell-based
MDA-MB-231 [17] = experiment: Induction of apoptosis in ER-negative human MDA-MB-231 cells assessed as apoptotic cells at 1.8 uM measured on day 2 by Annexin-V-FITC/propidium iodide staining based FACS flow cytometry; format: functional
In short: (§4)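 Cells seeded at 5×10⁵ per plate (37 °C, 5% CO2) and treated the following day at two concentrations. On days 2 and 4 after treatment, 1×10⁶ cells were stained with a FITC Annexin V/propidium iodide kit, kept on ice in the dark, and analysed at once on a FACSCalibur. Mean percentage of Annexin V+/PI+ cells is reported. Controls: matched DMSO, plus camptothecin and 1% v/v H2O2 as positive controls.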

MDA-MB-231 [18] = experiment: Induction of apoptosis in ER-negative human MDA-MB-231 cells assessed as apoptotic cells at 1.8 uM measured on day 4 by Annexin-V-FITC/propidium iodide staining based FACS flow cytometry; format: functional; in short: as §4
MDA-MB-231 [19] = experiment: Induction of apoptosis in ER-negative human MDA-MB-231 cells assessed as apoptotic cells at 3.6 uM measured on day 2 by Annexin-V-FITC/propidium iodide staining based FACS flow cytometry; format: functional; in short: as §4
MDA-MB-231 [20] = experiment: Induction of apoptosis in ER-negative human MDA-MB-231 cells assessed as apoptotic cells at 3.6 uM measured on day 4 by Annexin-V-FITC/propidium iodide staining based FACS flow cytometry; format: functional; in short: as §4
[21] = Homo sapiens, Huh-7, 72 h, read-out: IC50
[22] = Homo sapiens, T47D, 72 h, read-out: IC50
[23] = Homo sapiens, HCT-116, 72 h, read-out: IC50

With `CC1(C)CCC(C)(C)c2cc(C(=O)/C=C/c3c[nH]c4ccccc34)ccc21` the IC50 (Huh-7; [21]) was under 0.01 µM, the IC50 (CAMA-1) was under 0.01 µM and the IC50 (T47D [1]; [22]) was 0.1 µM. The IC50 (HCT-116; [23]) was 0.02 µM, the IC50 (MCF7 [2]) was 1.71 µM and the IC50 (BT-474) was 1.91 µM. The IC50 (MDA-MB-453 [3]) was under 0.01 µM, the IC50 (BT-20) was 1.31 µM and the IC50 (SK-BR-3) was 1.29 µM. It also gave an IC50 (MDA-MB-361 [4]) of 0.06 µM, an IC50 (MDA-MB-157 [5]) of 1.46 µM and an IC50 (MDA-MB-231 [6]) of 1.83 µM. It also gave an IC50 (ZR-75-1) of 3.88 µM, an IC50 (MCF-12A [7]) of 3.92 µM and a Ratio IC50 (MCF-12A [8]) of over 392. The Ratio IC50 (T47D [9]) was 3.38, the Ratio IC50 (MCF7 [10]) was 2.29 and the Ratio IC50 (MDA-MB-453 [11]) was over 392. It also gave a Ratio IC50 (MCF-12A [12]) of 2.99, a Ratio IC50 (MDA-MB-361 [13]) of 65.3 and a Ratio IC50 (MDA-MB-157 [14]) of 2.68. The Activity (T47D [15]) was “Active”, the Activity (MDA-MB-231 [16]) was “Active” and the Activity (MDA-MB-231 [17]) was 7.1%. For the same compound, the Activity (MDA-MB-231 [18]) was 10.53%, the Activity (MDA-MB-231 [19]) was 6.83% and the Activity (MDA-MB-231 [20]) was 15.62%.
`COc1ccc2[nH]cc(/C=C/C(=O)c3ccc4c(c3)C(C)(C)CCC4(C)C)c2c1` showed an IC50 (Huh-7; [21]) of 15.5 µM, an IC50 (T47D [1]; [22]) of 11.4 µM and an IC50 (HCT-116; [23]) of 13.9 µM.
`CC[C@@]1(O)C(=O)OCc2c1cc1n(c2=O)Cc2cc3ccccc3nc2-1` [CAMPTOTHECIN] was tested, and the IC50 (Huh-7; [21]) was 0.06 µM, the IC50 (T47D [1]; [22]) was under 0.01 µM and the IC50 (HCT-116; [23]) was under 0.01 µM. The IC50 (MCF7 [2]) was under 0.01 µM, the IC50 (BT-474) was 12.8 µM and the IC50 (MDA-MB-453 [3]) was under 0.01 µM. For the same compound, the IC50 (BT-20) was under 0.01 µM, the IC50 (SK-BR-3) was under 0.01 µM and the IC50 (MDA-MB-361 [4]) was 0.17 µM. The IC50 (MDA-MB-157 [5]) was 0.02 µM, the IC50 (MDA-MB-231 [6]) was under 0.01 µM and the IC50 (ZR-75-1) was under 0.01 µM. The IC50 (MCF-12A [7]) was under 0.01 µM.
For `CC1(C)CCC(C)(C)c2cc(C(=O)/C=C/c3c[nH]c4ccc(Cl)cc34)ccc21`, the IC50 (Huh-7; [21]) was 15.4 µM, the IC50 (T47D [1]; [22]) was 13.1 µM and the IC50 (HCT-116; [23]) was 10.7 µM.
For `CC1(C)CCC(C)(C)c2cc(C(=O)/C=C/c3c[nH]c4ccc(Br)cc34)ccc21`, the IC50 (Huh-7; [21]) was 14 µM, the IC50 (T47D [1]; [22]) was 11.5 µM and the IC50 (HCT-116; [23]) was 10.8 µM.
For `CC1(C)CCC(C)(C)c2cc(C(=O)/C=C/c3c[nH]c4ccc(C(=O)O)cc34)ccc21`, the IC50 (Huh-7; huh-7) was “Not Active”, the IC50 (T47D [1]; t47d) was “Not Active” and the IC50 (HCT-116; hct-116) was “Not Active”.
